Compound activity: PubChem, several laboratories
Hits are enriched below; roughly 7.6% of the tested compounds scored in any of these assays.
Jurkat tox 60K: cytotoxicity toward Jurkat T cells, primary screen, cytotoxicity control, cell-based, Jurkat E6.1, 60K MLSMR library; Jurkat E6.1 viability, ATP luminescence, 48 h; inhibition, % at 4 µM; hit rate 1.2% among 56,000; AID 463, 2006;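 active = inhibition above the mean inhibition of all tested compounds plus 3 SD, cut at about 28% in these data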
D1 mod: D1 CRE-luciferase signal change, two-sided – cell-based, HEK293 D1, dopamine EC30, D1 allosteric modulator project, primary screen; dopamine EC30 potentiation; actives deviate in either direction; B-score at 10 µM; hit rate 5.9% among 58,000; AID 641, 2007;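 active = luminescence count or its row- and column-corrected plate score outside the 99.7% band of the plate's sample wells, on either side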
Target sequence (P21728 whole entry, looked up): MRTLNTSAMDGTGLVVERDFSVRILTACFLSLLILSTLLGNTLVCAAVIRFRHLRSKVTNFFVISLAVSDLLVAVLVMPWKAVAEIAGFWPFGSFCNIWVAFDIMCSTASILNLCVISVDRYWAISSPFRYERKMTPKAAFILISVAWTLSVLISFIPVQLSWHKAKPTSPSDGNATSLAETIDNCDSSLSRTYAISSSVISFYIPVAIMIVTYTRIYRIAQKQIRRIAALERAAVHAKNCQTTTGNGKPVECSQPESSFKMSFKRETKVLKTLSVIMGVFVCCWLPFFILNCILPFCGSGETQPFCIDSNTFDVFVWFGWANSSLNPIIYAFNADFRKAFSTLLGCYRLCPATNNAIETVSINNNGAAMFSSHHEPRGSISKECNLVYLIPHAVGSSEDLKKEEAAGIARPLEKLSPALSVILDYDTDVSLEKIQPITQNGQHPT
hDAT+cocaine: changed hDAT dopamine uptake under cocaine IC80, either direction, primary screen, cocaine antagonist project, cell-based, LLC-PK1 hDAT, [14C]-dopamine uptake, MLSMR. AID 449768, 2010. Sodium-dependent dopamine transporter (Homo sapiens), Q01959. hit rate 1.3% among 110,000. LLC-PK1 hDAT cells, [14C]-dopamine uptake with cocaine IC80; actives deviate in either direction. B-score at 10 µM;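 active = Z score or B-score, a plate-position-corrected score, falls beyond the plate's 99.7% confidence bounds, in either direction; inactive = both scores lie inside the 99.7% bounds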;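 also: scored against the spread of the other compound wells on the same plate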
M1 ag: M1 muscarinic receptor agonists, primary screen, CHO-M1 cells, Fluo-4 calcium, agonist mode. hit rate 3% among 64,000. B-score at 10 µM. Muscarinic acetylcholine receptor M1. Fluo-4 calcium fluorescence; hits give high values;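 active = fluorescence rise, raw or as B-score row- and column-corrected plate score, outside the 99.7% band of its plate's samples, either direction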
HEK293 NFkB inh: inhibitors of PMA/ionomycin-induced NF-kB reporter, primary screen, antigen receptor NF-kB inhibitor project, cell-based, HEK-293 luciferase reporter, luminescence; inhibition, % at 3 µM; hit rate 0.21% among 62,000; HEK-293 NF-kB luciferase reporter;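 active = inhibition above the mean of all tested compounds plus 3 SD, cut at about 40% in these data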;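 also: 0% = stimulated DMSO wells and 100% = 10 µM reference inhibitor 5653914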
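System – HEK-293 cells with stable firefly luciferase reporter driven by four HIV NF-kB elements · Doses – one dose, 3 µM · Schedule – 1 h compound pre-incubation, 16 h PMA/ionomycin at 37 °C · Technique – luminescence from luciferase substrate reagent · Measure – percent inhibition normalized per plate to DMSO and reference-inhibitor controls · Replicates – tested once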
M1 antag: antagonists of rat M1 muscarinic receptor; B-score at 10 µM; CHO-M1 cells, Fluo-4 calcium, ACh EC80 antagonist mode; hits give low values; Muscarinic acetylcholine receptor M1 (Rattus norvegicus), P08482; hit rate 3.4% among 64,000;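 active = calcium fluorescence response, raw or row-and-column corrected B-score, differing from the plate sample mean either way at a set confidence level, mostly lower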
M1 antag confirm: rat M1 muscarinic receptor antagonists, confirmation, CHO cells, Fluo-4 calcium, duplicate; ACh EC80 antagonism; hits give low values; hit rate 43% among 1,700; shares compounds with M1 antag; calcium response (max-min fluorescence) at 10 µM; AID 677, 2007;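 active = calcium response below the same-plate mean of wells given acetylcholine alone at its 80%-effect dose, minus 3 SD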;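 also: raw fluorescence intensity difference in arbitrary instrument units and not normalized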
mGluR4 antag: human mGluR4 response to M1 antagonist hits, M1 allosteric modulator project, cell-based, antagonist mode, secondary assay 1 | shares compounds with M1 antag | CHO-mGluR4 calcium flux, Fluo-4 fluorescence, glutamate EC80; hits give low values | fluorescence response (max-min) at 10 µM | hit rate 0.9% among 1,700;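 active = fluorescence response below the plate's average for near-maximal glutamate wells, less 3 SD of those wells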;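 also: raw unnormalized fluorescence span taken in the window right after glutamate addition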
The depositor's hits bear a star; nt = not tested or not shown.

SMILES	Jurkat tox 60K	D1 mod	hDAT+cocaine	M1 ag	HEK293 NFkB inh	M1 antag	M1 antag confirm	mGluR4 antag
CCC(=O)N(Cc1ccco1)c1nc(-c2ccc(OC)cc2)cs1	nt	nt	0.23	nt	nt	nt	nt	nt
Cn1cnc2cc(NC(=O)c3ccc(Cl)cc3)ccc21	6	-2.7	-0.78	0.58	-18	-0.12	nt	nt
CCC1CCCCN1CCCNC(=O)c1cn(CC(C)C)c(=O)c2cc(OC)c(OC)cc12 (stereo not drawn)	nt	-0.52	-7.2*	0	5	-1.2*	458*	250
COc1cccc(OCC(=O)N(Cc2nc(-c3ccc(Cl)cc3)no2)C(C)C)c1	-16	0.2	-0.052	1.1	7	0.57	nt	nt
Cc1ccc(N2C(=O)CSC23C(=O)Nc2ccccc23)cc1 (stereo not drawn)	-6	-0.1	0.72	1.5	12	-3.2*	428	217
Cc1noc(C)c1S(=O)(=O)N1CCC(C(=O)NCCN2CCC(C)CC2)CC1	nt	nt	-0.92	1.2	18	-4.3*	437	198
Cn1c(CCNC(=O)c2cccs2)nnc1SCC(=O)N1CCN(c2ccccc2)CC1	11	nt	0.18	0.29	19	-0.73	nt	nt
CCn1c(=N)n(CC(=O)c2ccco2)c2ccccc21	10	-1	0.5	-0.088	-3	-4*	471	223
CCOC(=O)N1CCN(CC(O)COCC2=CCC3CC2C3(C)C)CC1 (stereo not drawn)	0	0.44	-0.0094	-1.8	6	-6.3*	456*	272
CCc1cccc(C)c1NC(=O)CSc1nnc(-c2cc3cc(Br)ccc3o2)n1CC	-2	-0.24	0.5	-0.75	28	-2.8*	584	246
Brc1cccc(-c2nnc3sc(CNC4CCCC4)cn23)c1	-1	0.34	0.68	-2	6	-0.37	nt	nt
O=C(NC1CCCCCCC1)c1ccccc1O	4	0.12	0.33	-0.22	-18	-2.2*	607	268
CN1CCN(CCC(=O)N2c3ccccc3Sc3ccc(Cl)cc32)CC1	nt	-3	-0.32	0.21	nt	-11*	268*	255
C=CCn1c(SCC(=O)OCc2ccccc2)nc2c1c(=O)n(C)c(=O)n2C	3	-0.54	-0.031	nt	19	nt	nt	nt
Cc1onc(-c2c(F)cccc2Cl)c1C(=O)N1CCc2ccccc2C1	-4	-3.5*	0.3	0.36	-4	-3.2*	517	233
N=c1c(C(=O)NC2CCCC2)cc2c(=O)n3ccccc3nc2n1C1CCCC1	8	1.8	-0.34	1.9	11	0.7	nt	nt
CC1CC(C)CN(c2oc(-c3ccccc3Cl)nc2C#N)C1 (stereo not drawn)	1	0.57	-0.79	0.74	5	-0.35	nt	nt
Cc1ccc2nc3c(cc(C(=O)NCc4cccnc4)c(=N)n3C(C)C)c(=O)n2c1	2	-0.37	nt	0.71	6	-0.014	nt	nt
O=C(NCc1ccco1)C1c2ccccc2Oc2ccccc21	-2	-0.2	0.012	-0.45	5	-5.4*	556	210
CCOC(=O)CSc1nnc(NCC(=O)OC(C)C)c(=O)[nH]1	-4	0.31	-0.13	1.2	-2	-2.2*	622	211
CCc1sc(NC(=O)COC)nc1-c1ccccc1	-5	nt	-0.4	-0.016	3	-5.9*	456*	266
COc1ccc(CNS(=O)(=O)c2ccc(C3CNC(=O)C3)cc2)cc1 (stereo not drawn)	0	0.78	-1.2	-0.35	0	0.013	nt	nt
Cc1ccc(-c2nc3n(n2)Cc2ccccc2-3)cc1	nt	nt	-0.037	nt	nt	nt	nt	nt
CC(C)c1nnc(NC(=O)CSc2ccccc2)s1	nt	nt	0.31	nt	nt	nt	nt	nt
CC1CCN(CC(C)OC(=O)c2ccc3c(c2)OCCO3)CC1 (stereo not drawn)	5	-0.38	-0.58	0.041	10	-12*	92*	240
SMILES	Jurkat tox 60K	D1 mod	hDAT+cocaine	M1 ag	HEK293 NFkB inh	M1 antag	M1 antag confirm	mGluR4 antag
CC(NC(=O)Cn1cnc([N+](=O)[O-])n1)c1ccccc1 (stereo not drawn)	nt	nt	-0.69	nt	nt	nt	nt	nt
CCn1c(SC/C=C/c2ccccc2)nnc1-c1cnccn1	2	0.51	-0.17	-0.29	-1	0.19	nt	nt
Cc1noc(C)c1S(=O)(=O)Nc1ccc(C(=O)N2CCN(c3ccc(Cl)cc3)CC2)cc1	22	-3.7*	nt	2.9	25	-2.4*	487	233
COc1ccc(OC)c(NC(=O)c2cnc3ccccn3c2=O)c1	0	nt	nt	0.18	5	-0.54	nt	nt
CCn1c(SCC(=O)O)nnc1C1CCCCC1	-2	-1.1	-0.11	-0.82	11	-4.7*	562	178
CC(C)CC(=O)N1CCN(S(C)(=O)=O)CC1	2	-0.86	0.32	-0.12	15	-3.6*	594	238
CC(=O)N1[C@H](Cc2ccccc2)C=C[C@]1(C)C(=O)NCCc1c[nH]c2ccccc12	nt	nt	1.2	nt	nt	nt	nt	nt
Cc1ccc(C)c(Cn2nnc3c(=O)[nH]c(C(=O)NCc4ccco4)nc32)c1	-3	nt	-0.047	-0.83	-1	-2.4*	560	251
CSc1nnc2c(n1)OC(c1cccn1C)N(C(C)=O)c1ccccc1-2 (stereo not drawn)	-8	-0.75	-0.76	0.36	10	-5.7*	158*	201
CCCn1c(=O)[nH]c(=O)c2c1nc(-c1ccccc1)n2CCN1CCOCC1	nt	nt	-0.087	nt	nt	nt	nt	nt
Cc1ccc(NC(=O)NC(=O)CN2C(=O)NC3(CCCCCCC3)C2=O)c(C)c1	6	-0.012	-0.02	-0.12	7	-2.2*	588	164
CCOc1ccc2nc(N3CCC(C(=O)N4CCN(c5ccccn5)CC4)CC3)sc2c1	35*	nt	-0.021	0.87	10	-2.4*	411	198
